From ChEMBL document CHEMBL1177763, “Synthesis and biological activity of glycosyl-1H-1,2,3-triazoles” (Bioorg Med Chem Lett, 2010)
pIC50, pKi: −log10 of the molar value. Blank lines part the entries; values can stand above or below the molecule they belong to. The source made the active and inactive calls. The calls are words filed in the database; no cut-off is given here.

Tests used:
Prunus dulcis = assay: Inhibition of sweet almond beta-glucosidase at 1 mM
[1] = target: T1, Early activation antigen CD69 (Homo sapiens, UniProt Q07108); assay: Binding affinity to rhodamine-labeled human CD69 receptor after 2 hrs by fluorescence assay
T1 sequence (Q07108 whole entry): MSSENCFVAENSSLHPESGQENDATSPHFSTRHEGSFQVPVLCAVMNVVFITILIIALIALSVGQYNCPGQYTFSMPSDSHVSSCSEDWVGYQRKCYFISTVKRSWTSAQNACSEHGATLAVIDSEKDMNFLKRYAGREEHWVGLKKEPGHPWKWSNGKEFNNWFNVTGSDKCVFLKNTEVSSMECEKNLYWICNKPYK
Outline: (§1)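 Competitive displacement assay: the compound's ability to displace a high-affinity receptor ligand was measured on rat NKR-P1A and human CD69 activating receptors. Affinity was expressed relative to free N-acetyl-D-glucosamine as the reference ligand.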

[2] = target: T2, Killer cell lectin-like receptor subfamily B member 1A (Rattus norvegicus, UniProt P27471); assay: Binding affinity to fluorescein-labeled rat NKR-P1A after 2 hrs by fluorescence assay; outline: as §1
T2 sequence (P27471 whole entry): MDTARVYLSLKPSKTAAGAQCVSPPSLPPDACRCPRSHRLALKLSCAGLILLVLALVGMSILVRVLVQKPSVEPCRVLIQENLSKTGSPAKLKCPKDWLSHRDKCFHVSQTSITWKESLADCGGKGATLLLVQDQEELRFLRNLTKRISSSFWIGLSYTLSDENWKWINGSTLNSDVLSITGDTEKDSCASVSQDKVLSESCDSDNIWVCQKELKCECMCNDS

[3] = target: Alpha-galactosidase (Coffea arabica) (UniProt Q42656); assay: Inhibition of green coffee bean alpha-galactosidase at 1 mM
Aspergillus oryzae = assay: Inhibition of Aspergillus oryzae CCF 1066 beta-N-acetylglucosaminidase at 2 mM
Penicillium oxalicum = assay: Inhibition of Penicillium oxalicum CCF 1959 beta-N-acetylglucosaminidase at 2 mM
Penicillium pittii = assay: Inhibition of Penicillium pittii CCF 2277 beta-N-acetylglucosaminidase at 2 mM
Talaromyces flavus = assay: Inhibition of Talaromyces flavus CCF 2686 beta-N-acetylglucosaminidase at 2 mM
[4] = target: Beta-galactosidase (Escherichia coli) (UniProt Q8VNN2); assay: Inhibition of Escherichia coli beta-galactosidase at 1 mM
[5] = target: T3, Beta-galactosidase (Aspergillus oryzae) (UniProt Q2U7N3); assay: Inhibition of Aspergillus oryzae beta-galactosidase at 1 mM
T3 sequence (whole entry): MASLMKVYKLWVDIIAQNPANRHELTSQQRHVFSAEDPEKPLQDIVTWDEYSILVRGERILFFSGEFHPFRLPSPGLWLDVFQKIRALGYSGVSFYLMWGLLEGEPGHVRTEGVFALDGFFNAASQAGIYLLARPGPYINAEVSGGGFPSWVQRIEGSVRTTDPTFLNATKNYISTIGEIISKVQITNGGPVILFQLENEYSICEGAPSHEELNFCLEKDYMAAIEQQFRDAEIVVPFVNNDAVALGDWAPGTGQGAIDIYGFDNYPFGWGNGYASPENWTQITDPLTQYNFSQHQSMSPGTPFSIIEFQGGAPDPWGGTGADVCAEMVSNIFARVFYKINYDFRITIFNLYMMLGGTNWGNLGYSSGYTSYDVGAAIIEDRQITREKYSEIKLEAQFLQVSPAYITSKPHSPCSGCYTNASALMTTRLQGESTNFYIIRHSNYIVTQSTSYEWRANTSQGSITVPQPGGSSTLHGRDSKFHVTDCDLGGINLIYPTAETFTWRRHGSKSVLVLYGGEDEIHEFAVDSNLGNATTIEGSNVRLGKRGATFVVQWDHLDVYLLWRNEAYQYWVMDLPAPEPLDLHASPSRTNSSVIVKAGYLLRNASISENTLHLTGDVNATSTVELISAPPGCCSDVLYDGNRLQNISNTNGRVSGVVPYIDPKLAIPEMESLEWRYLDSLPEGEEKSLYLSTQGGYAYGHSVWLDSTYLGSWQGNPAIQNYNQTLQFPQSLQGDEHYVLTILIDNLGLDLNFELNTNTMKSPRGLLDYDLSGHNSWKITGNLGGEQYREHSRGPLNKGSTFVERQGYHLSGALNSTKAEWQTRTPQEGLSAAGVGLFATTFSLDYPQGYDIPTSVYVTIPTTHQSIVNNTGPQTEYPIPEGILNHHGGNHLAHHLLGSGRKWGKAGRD

Saccharomyces cerevisiae = assay: Inhibition of yeast alpha-glucosidase at 1 mM
Beta-galactosidase = Beta-galactosidase (Escherichia coli, UniProt Q8VNN2); assay: Inhibition of Escherichia coli beta-galactosidase
Chain of Beta-galactosidase (Q8VNN2 whole entry): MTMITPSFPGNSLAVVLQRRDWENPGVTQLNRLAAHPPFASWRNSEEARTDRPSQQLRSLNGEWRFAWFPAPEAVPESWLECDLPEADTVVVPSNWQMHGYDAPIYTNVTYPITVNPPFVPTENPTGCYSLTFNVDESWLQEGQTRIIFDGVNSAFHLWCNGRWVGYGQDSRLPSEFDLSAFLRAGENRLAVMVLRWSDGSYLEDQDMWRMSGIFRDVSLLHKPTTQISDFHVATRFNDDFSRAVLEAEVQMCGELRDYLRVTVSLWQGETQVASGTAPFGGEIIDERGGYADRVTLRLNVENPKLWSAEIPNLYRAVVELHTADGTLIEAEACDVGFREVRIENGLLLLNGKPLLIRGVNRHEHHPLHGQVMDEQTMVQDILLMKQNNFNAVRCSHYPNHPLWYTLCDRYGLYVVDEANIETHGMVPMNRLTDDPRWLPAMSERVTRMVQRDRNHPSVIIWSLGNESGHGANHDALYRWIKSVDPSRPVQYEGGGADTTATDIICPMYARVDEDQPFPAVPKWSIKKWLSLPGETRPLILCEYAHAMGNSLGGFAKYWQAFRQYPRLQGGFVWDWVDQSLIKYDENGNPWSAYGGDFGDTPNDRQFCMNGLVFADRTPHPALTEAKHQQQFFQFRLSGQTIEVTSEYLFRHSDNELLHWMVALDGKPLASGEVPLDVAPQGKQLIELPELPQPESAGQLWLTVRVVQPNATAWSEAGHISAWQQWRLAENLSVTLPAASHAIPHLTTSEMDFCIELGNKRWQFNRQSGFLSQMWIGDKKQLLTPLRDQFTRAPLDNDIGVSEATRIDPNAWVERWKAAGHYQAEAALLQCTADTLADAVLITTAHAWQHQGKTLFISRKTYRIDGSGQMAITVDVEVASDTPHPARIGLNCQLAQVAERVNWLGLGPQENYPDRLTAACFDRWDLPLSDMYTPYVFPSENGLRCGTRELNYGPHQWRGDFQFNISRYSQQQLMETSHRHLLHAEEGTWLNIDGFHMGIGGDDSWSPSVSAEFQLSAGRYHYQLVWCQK

Chain of Beta-galactosidase (Escherichia coli) (Q8VNN2 whole entry, looked up): as the sequence (Q8VNN2 whole entry) above
Chain of Alpha-galactosidase (Coffea arabica) (Q42656 16-378 limits assumed): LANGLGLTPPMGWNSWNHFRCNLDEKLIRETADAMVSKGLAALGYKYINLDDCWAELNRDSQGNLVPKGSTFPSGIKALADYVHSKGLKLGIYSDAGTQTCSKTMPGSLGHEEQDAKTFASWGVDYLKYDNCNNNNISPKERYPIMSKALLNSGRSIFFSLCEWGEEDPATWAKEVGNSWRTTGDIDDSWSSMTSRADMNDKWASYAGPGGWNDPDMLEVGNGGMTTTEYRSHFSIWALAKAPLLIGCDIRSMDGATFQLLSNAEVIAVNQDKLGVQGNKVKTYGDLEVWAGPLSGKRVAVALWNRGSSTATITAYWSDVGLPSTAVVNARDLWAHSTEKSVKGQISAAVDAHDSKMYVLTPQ

inhibition (Prunus dulcis): inactive
SMILES: OC[C@H]1O[C@@H](n2ccnn2)[C@H](O)[C@@H](O)[C@@H]1O

pIC50 [1]: 3.90
SMILES: CC(=O)N[C@@H]1[C@@H](O)[C@H](O)[C@@H](CO)O[C@H]1O [N-ACETYLGLUCOSAMINE]
pIC50 [2]: 5.70

inhibition [3]: inactive
SMILES: OC[C@H]1O[C@H](n2ccnn2)[C@H](O)[C@@H](O)[C@H]1O

pIC50 [1]: 5.40 | inhibition (Aspergillus oryzae): inactive | inhibition (Penicillium oxalicum): inactive | inhibition (Penicillium pittii): inactive | inhibition (Talaromyces flavus): inactive
SMILES: CC(=O)N[C@@H]1[C@@H](O)[C@H](O)[C@@H](CO)O[C@H]1n1ccnn1
pIC50 [2]: 7.20

inhibition [4]: inactive | inhibition [5]: inactive
SMILES: OC[C@H]1O[C@@H](n2ccnn2)[C@H](O)[C@@H](O)[C@H]1O

inhibition (Saccharomyces cerevisiae): inactive
SMILES: OC[C@H]1O[C@H](n2ccnn2)[C@H](O)[C@@H](O)[C@@H]1O

pKi (Beta-galactosidase): 3.48
SMILES: OC[C@H]1O[C@@H](n2cc(-c3ccccc3)nn2)[C@H](O)[C@@H](O)[C@@H]1O
